Drawing on ChEMBL document CHEMBL1155700, “Cancer chemopreventive agents. New depsidones from Garcinia plants” (J Nat Prod, 2001), this text covers viability, Activity and IC50 for six compounds.

Series [1] is described as follows: Cytotoxicity against human Raji cells assessed as cell viability at 10 molar ratio after 48 hrs by trypan blue staining relative to TPA. The settings on record: read-out: Activity. In kind it is cell-based. The method in brief: (§1)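 Raji cells grown to 10⁶ cells/mL, pelleted, resuspended in RPMI 1640 with 10% FCS, 4 mM n-butyric acid, 32 pmol TPA (20 ng/mL in DMSO) plus test compound in DMSO (0.32–32 nmol; mole ratio to TPA 10–1000). After 48 h at 37 °C, cell number and viability were counted on a hemocytometer by Trypan Blue exclusion. At least 60% viability was required for valid EA data.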

A short description of series [2]: Cytotoxicity against human Raji cells assessed as cell viability at 500 molar ratio after 48 hrs by trypan blue staining relative to TPA. It is filed as cell-based. The settings on record: read-out: Activity. The method in brief: as §1
Series [3] deals with Raji. Description: Inhibition of 12-O-tetradecanoylphorbol-13-acetate-induced EBV-early antigen activation in human Raji cells assessed as EA activation at 100 molar ratio after 48 hrs relative to TPA. On the set-up: scale not given: the % may be the effect or the level left. The settings on record: human gammaherpesvirus 4. It is filed as cell-based. The method, boiled down:
(§2)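 Raji cells at 10⁶ cells/mL were resuspended in RPMI 1640/10% FCS containing 4 mM n-butyric acid inducer, 32 pmol TPA (20 ng/mL) and 32, 16, 3.2 or 0.32 nmol compound (DMSO), then held 48 h at 37 °C. EA-positive cells were scored blind, at least 500 cells per assay. Activation is expressed as % of the TPA-only positive control (100%), mean ± SD. IC50 is given as mol ratio/TPA.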

The nature of series [4]: Inhibition of 12-O-tetradecanoylphorbol-13-acetate-induced EBV-early antigen activation in human Raji cells assessed as EA activation per 32 pmol TPA after 48 hrs. In kind it is cell-based, human gammaherpesvirus 4. The method in brief: as §2
Series [5] can be described thus: Cytotoxicity against human Raji cells assessed as cell viability at 1000 molar ratio after 48 hrs by trypan blue staining relative to TPA. It is filed as cell-based. The settings on record: read-out: Activity. The method in brief: as §1
Series [6] deals with Raji. Description: Inhibition of 12-O-tetradecanoylphorbol-13-acetate-induced EBV-early antigen activation in human Raji cells assessed as EA activation at 10 molar ratio after 48 hrs relative to TPA. In kind it is cell-based. The arrangement: scale not given: the % may be the effect or the level left. The conditions noted are these: human gammaherpesvirus 4. The method in brief:
as §2

Series [7] relates to Raji. As to the kind of experiment: Inhibition of 12-O-tetradecanoylphorbol-13-acetate-induced EBV-early antigen activation in human Raji cells assessed as EA activation at 500 molar ratio after 48 hrs relative to TPA. In kind it is cell-based. The arrangement: scale not given: the % may be the effect or the level left. The conditions noted are these: human gammaherpesvirus 4. The method in brief: as §2

Series [8] in a line: Cytotoxicity against human Raji cells assessed as cell viability at 100 molar ratio after 48 hrs by trypan blue staining relative to TPA. The settings on record: read-out: Activity. In kind it is cell-based. The method in brief: as §1
For series [9], the system named is Raji. As to the kind of experiment: Inhibition of 12-O-tetradecanoylphorbol-13-acetate-induced EBV-early antigen activation in human Raji cells assessed as EA activation at 1000 molar ratio after 48 hrs relative to TPA. On the set-up: scale not given: the % may be the effect or the level left. In kind it is cell-based. The settings on record: human gammaherpesvirus 4. The method in brief:
as §2

Structures are written as SMILES. Where only a bound is given, the exact number is not on record here.

Turning to `CC(C)=CCc1c(O)c(CC=C(C)C)c2c(c1O)C(=O)Oc1c(cc(O)c3c1C=CC(C)(C)O3)O2` [GARCINISIDONE E], in series [1], the viability at 48 h, 10 molar ratio relative to TPA is more than 80%. Besides, the viability at 48 h, 500 molar ratio relative to TPA in [2] was more than 80%. The Activity turned out to be 71.1% in [3], 90.2% in [6], 40% in series [7] and 0% in series [9]. Moreover, in series [4], the IC50 is 350 molar ratio. Moreover, in series [5], the viability at 48 h, 1000 molar ratio relative to TPA came out at 70%. Also, in series [8], the viability at 48 h, 100 molar ratio relative to TPA is more than 80%.

In the case of `CC(C)=CCc1c(O)c2c(c3c1OC(C)(C)C=C3)Oc1cc(O)c3c(c1OC2=O)C=CC(C)(C)O3` [GARCINISIDONE D], in series [1], the viability at 48 h, 10 molar ratio relative to TPA is more than 80%. In [2], the viability at 48 h, 500 molar ratio relative to TPA was more than 80%. The Activity in series [3] was found to be 72%; in [6], 92.8%; in [7], 40.4%; in series [9], 0%. For the same compound, the IC50 in series [4] was found to be 360 molar ratio. In addition, the viability at 48 h, 1000 molar ratio relative to TPA in [5] amounted to 60%. In series [8], the viability at 48 h, 100 molar ratio relative to TPA is more than 80%.

Turning to `CC1=C(/C=C/C(C)=C/C=C/C(C)=C/C=C/C=C(C)/C=C/C=C(C)/C=C/C2=C(C)CCCC2(C)C)C(C)(C)CCC1` [BETA CAROTENE], in series [4], the IC50 is given as 400 molar ratio. The values for the Activity in [6] and in series [9] were 100% and 9.1%, respectively.

For `COc1c(O)cc2c(c1CC=C(C)C)OC(=O)c1c(cc(O)c(CC=C(C)C)c1O)O2` [GARCINISIDONE A], the viability at 48 h, 10 molar ratio relative to TPA in [1] was more than 80%. In addition, in series [2], the viability at 48 h, 500 molar ratio relative to TPA was more than 80%. In addition, the Activity worked out at 78.3% in [3], 91.6% in series [6], 44.2% in [7] and 0% in series [9]. Moreover, in [4], the IC50 is listed as 365 molar ratio. Also, in series [5], the viability at 48 h, 1000 molar ratio relative to TPA stood at 70%. For the same compound, the viability at 48 h, 100 molar ratio relative to TPA in series [8] is more than 80%.

Consider `COc1c(O)cc2c(c1CC=C(C)C)OC(=O)c1c(cc3c(c1O)C=CC(C)(C)O3)O2` [GARCINISIDONE B], for which the viability at 48 h, 10 molar ratio relative to TPA in [1] is more than 80%. In series [2], the viability at 48 h, 500 molar ratio relative to TPA was more than 80%. For the same compound, the Activity in [3] was 81.7%; in series [6], 100%; in [7] it was 50.6%; in series [9] it was 0%. Besides, the IC50 in [4] amounted to 410 molar ratio. Further, the viability at 48 h, 1000 molar ratio relative to TPA in [5] was found to be 70%. The viability at 48 h, 100 molar ratio relative to TPA in series [8] was more than 80%.

On to `CC(C)=CCc1c2c(c(O)c3c1Oc1cc(O)c4c(c1OC3=O)C=CC(C)(C)O4)C=CC(C)(C)O2` [GARCINISIDONE C], for which the viability at 48 h, 10 molar ratio relative to TPA in [1] was more than 80%. For the same compound, in series [2], the viability at 48 h, 500 molar ratio relative to TPA is more than 80%. For the same compound, the Activity came out at 72.2% in series [3], 93.5% in series [6], 41.8% in series [7] and 0% in [9]. Besides, in series [4], the IC50 is on record as 370 molar ratio. For the same compound, the viability at 48 h, 1000 molar ratio relative to TPA in series [5] was 70%. Besides, the viability at 48 h, 100 molar ratio relative to TPA in [8] is more than 80%.
